pIC50: −log10 of the molar value. ≈ marks a conversion by molar mass, not a printed value.
Assays:
Pseudomonas aeruginosa [1] = assay: Antibacterial activity against Pseudomonas aeruginosa PAO1 harboring siderophore receptor pirA and pfeA double mutant in Mueller-Hinton broth medium by CLSI broth microdilution method; format: functional
In short: (§1)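 MIC by CLSI broth microdilution in standard Mueller Hinton broth. Tested against wild-type P. aeruginosa PAO1 and an isogenic panel lacking one or more siderophore receptors.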

Pseudomonas aeruginosa [2] = assay: Ratio of MIC for Pseudomonas aeruginosa PAO1 harboring siderophore receptor fptA mutant to MIC for wild type Pseudomonas aeruginosa PAO1 in Mueller-Hinton broth medium by CLSI broth microdilution method; format: functional
In short: (§2)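 Receptor-deficient PAO1 strain MIC divided by parent PAO1 MIC. Both MICs were obtained by CLSI broth microdilution in standard Mueller Hinton broth. A shift greater than 4× was taken to indicate that the deleted receptor(s) take part in drug uptake.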

Pseudomonas aeruginosa [3] = assay: Ratio of MIC for Pseudomonas aeruginosa PAO1 harboring siderophore receptor pfeA mutant to MIC for wild type Pseudomonas aeruginosa PAO1 in Mueller-Hinton broth medium by CLSI broth microdilution method; format: functional; in short: as §2
Pseudomonas aeruginosa [4] = assay: Antibacterial activity against Pseudomonas aeruginosa PAO1 harboring siderophore receptor piuA mutant in medium containing low-Fe by CLSI broth microdilution method; format: functional
In short: (§3)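 MIC by CLSI broth microdilution in a modified Mueller Hinton broth depleted of iron to mimic the low-iron in vivo environment. Tested against PAO1 and isogenic strains lacking one or more siderophore receptors.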

Pseudomonas aeruginosa [5] = assay: Antibacterial activity against Pseudomonas aeruginosa PAO1 harboring siderophore receptor fptA mutant in medium containing low-Fe by CLSI broth microdilution method; format: functional; in short: as §3
Pseudomonas aeruginosa [6] = assay: Antibacterial activity against Pseudomonas aeruginosa PAO1 harboring siderophore receptor piuA and fptA double mutant in medium containing low-Fe by CLSI broth microdilution method; format: functional; in short: as §3
Pseudomonas aeruginosa [7] = assay: Antibacterial activity against Pseudomonas aeruginosa PAO1 harboring siderophore receptor piuA and pirA double mutant in medium containing low-Fe by CLSI broth microdilution method; format: functional; in short: as §3
Pseudomonas aeruginosa [8] = assay: Ratio of MIC for Pseudomonas aeruginosa PAO1 harboring siderophore receptor piuA mutant to MIC for wild type Pseudomonas aeruginosa PAO1 in medium containing low-Fe by CLSI broth microdilution method; format: functional
In short: (§4)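 CLSI broth microdilution MICs in a modified Mueller-Hinton broth depleted of iron to mimic low in vivo iron. Tested against wild-type PAO1 and isogenic siderophore receptor knockout strains. Reported as the knockout-strain MIC divided by the PAO1 MIC in the same iron-depleted medium.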

Pseudomonas aeruginosa [9] = assay: Ratio of MIC for Pseudomonas aeruginosa PAO1 harboring siderophore receptor pirA mutant to MIC for wild type Pseudomonas aeruginosa PAO1 in medium containing low-Fe by CLSI broth microdilution method; format: functional
In short: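 Ratio of strain MIC to PAO1 MIC. Both MICs were obtained by CLSI broth microdilution in iron-depleted modified Mueller Hinton broth. A shift greater than 4× versus the parent was read as the deleted receptor(s) taking part in uptake.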

Pseudomonas aeruginosa [10] = assay: Ratio of MIC for Pseudomonas aeruginosa PAO1 harboring siderophore receptor piuA and fpvA double mutant to MIC for wild type Pseudomonas aeruginosa PAO1 in medium containing low-Fe by CLSI broth microdilution method; format: functional; in short: as §4
Pseudomonas aeruginosa [11] = assay: Ratio of MIC for Pseudomonas aeruginosa PAO1 harboring siderophore receptor piuA and fptA double mutant to MIC for wild type Pseudomonas aeruginosa PAO1 in medium containing low-Fe by CLSI broth microdilution method; format: functional; in short: as §4
Pseudomonas aeruginosa [12] = assay: Ratio of MIC for Pseudomonas aeruginosa PAO1 harboring siderophore receptor piuA, pfeA and pirA mutant to MIC for wild type Pseudomonas aeruginosa PAO1 in medium containing low-Fe by CLSI broth microdilution method; format: functional; in short: as §4
Pseudomonas aeruginosa [13] = assay: Ratio of MIC for Pseudomonas aeruginosa PAO1 harboring siderophore receptor fpvA mutant in MHB medium to MIC for Pseudomonas aeruginosa PAO1 harboring siderophore receptor fpvA mutant in medium containing low-Fe by CLSI broth microdilution method; format: functional
Pseudomonas aeruginosa [14] = assay: Antibacterial activity against Pseudomonas aeruginosa PAO1 harboring siderophore receptor pirA mutant in medium containing aztreonam and low-Fe by CLSI broth microdilution method; format: functional
Pseudomonas aeruginosa [15] = assay: Antibacterial activity against Pseudomonas aeruginosa PAO1 harboring siderophore receptor fptA mutant in medium containing aztreonam and low-Fe by CLSI broth microdilution method; format: functional
Pseudomonas aeruginosa [16] = assay: Antibacterial activity against Pseudomonas aeruginosa PAO1 harboring siderophore receptor piuA and fptA double mutant in medium containing aztreonam and low-Fe by CLSI broth microdilution method; format: functional
Pseudomonas aeruginosa [17] = assay: Antibacterial activity against Pseudomonas aeruginosa PAO1 harboring siderophore receptor piuA and pfeA double mutant in medium containing aztreonam and low-Fe by CLSI broth microdilution method; format: functional
Pseudomonas aeruginosa [18] = assay: Ratio of MIC for Pseudomonas aeruginosa PAO1 harboring siderophore receptor piuA mutant to MIC for wild type Pseudomonas aeruginosa PAO1 in medium containing aztreonam and low-Fe by CLSI broth microdilution method; format: functional
Pseudomonas aeruginosa [19] = assay: Ratio of MIC for Pseudomonas aeruginosa PAO1 harboring siderophore receptor pirA mutant to MIC for wild type Pseudomonas aeruginosa PAO1 in medium containing aztreonam and low-Fe by CLSI broth microdilution method; format: functional
Pseudomonas aeruginosa [20] = assay: Ratio of MIC for Pseudomonas aeruginosa PAO1 harboring siderophore receptor fpvA mutant to MIC for wild type Pseudomonas aeruginosa PAO1 in medium containing aztreonam and low-Fe by CLSI broth microdilution method; format: functional
Pseudomonas aeruginosa [21] = assay: Ratio of MIC for Pseudomonas aeruginosa PAO1 harboring siderophore receptor fptA mutant to MIC for wild type Pseudomonas aeruginosa PAO1 in medium containing aztreonam and low-Fe by CLSI broth microdilution method; format: functional
Pseudomonas aeruginosa [22] = assay: Ratio of MIC for Pseudomonas aeruginosa PAO1 harboring siderophore receptor pfeA mutant to MIC for wild type Pseudomonas aeruginosa PAO1 in medium containing aztreonam and low-Fe by CLSI broth microdilution method; format: functional
Escherichia coli [23] = assay: Antibacterial activity against Escherichia coli DH5alpha by CLSI broth microdilution method; format: functional; details: DH5[alpha]
Escherichia coli [24] = assay: Antibacterial activity against Escherichia coli DH5alpha harboring pUCP26 empty vector by CLSI broth microdilution method; format: functional; details: DH5[alpha]
Escherichia coli [25] = assay: Antibacterial activity against Escherichia coli DH5alpha expressing beta-lactamase TEM-1 by CLSI broth microdilution method; format: functional; details: DH5[alpha]
Escherichia coli [26] = assay: Antibacterial activity against Escherichia coli EC-28 by CLSI broth microdilution method; format: functional
Pseudomonas aeruginosa [27] = assay: Antibacterial activity against Pseudomonas aeruginosa 1091-05 by CLSI broth microdilution method; format: functional
Klebsiella pneumoniae = assay: Antibacterial activity against Klebsiella pneumoniae KP-3700 by CLSI broth microdilution method; format: functional
Acinetobacter baumannii = assay: Antibacterial activity against Acinetobacter baumannii AB-3167 by CLSI broth microdilution method; format: functional
[28] = Displacement of fluorescent Bocillin FL from Pseudomonas aeruginosa PBP1b
[29] = Displacement of fluorescent Bocillin FL from Pseudomonas aeruginosa PBP3
Pseudomonas aeruginosa [30] = assay: Ratio of MIC for Pseudomonas aeruginosa PAO1 harboring siderophore receptor pirA and pfeA double mutant to MIC for wild type Pseudomonas aeruginosa PAO1 in Mueller-Hinton broth medium by CLSI broth microdilution method; format: functional; in short: as §2
Pseudomonas aeruginosa [31] = assay: Antibacterial activity against Pseudomonas aeruginosa PAO1 harboring siderophore receptor piuA mutant in Mueller-Hinton broth medium by CLSI broth microdilution method; format: functional; in short: as §1
Pseudomonas aeruginosa [32] = assay: Antibacterial activity against Pseudomonas aeruginosa PAO1 harboring siderophore receptor fptA mutant in Mueller-Hinton broth medium by CLSI broth microdilution method; format: functional; in short: as §1
Pseudomonas aeruginosa [33] = assay: Antibacterial activity against Pseudomonas aeruginosa PAO1 harboring siderophore receptor piuA and fpvA double mutant in Mueller-Hinton broth medium by CLSI broth microdilution method; format: functional; in short: as §1

## CC(C)(O/N=C(\C(=O)N[C@H]1CON(C2(C(=O)O)C[C@H](N3C(=O)c4cc(O)c(O)cc4C3=O)C(=O)O2)C1=O)c1csc(N)n1)C(=O)O (stereo not given in full)
Pseudomonas aeruginosa [1]
  MIC: 0.5 µg/mL (≈ 0.755 µM)
Pseudomonas aeruginosa [2]
  Ratio: 8
Pseudomonas aeruginosa [3]
  Ratio: 1
Pseudomonas aeruginosa [4]
  MIC: 0.125 µg/mL (≈ 0.189 µM)
Pseudomonas aeruginosa [5]
  MIC: 0.06 µg/mL (≈ 0.0906 µM)
Pseudomonas aeruginosa [6]
  MIC: 0.5 µg/mL (≈ 0.755 µM)
Pseudomonas aeruginosa [7]
  MIC: 0.25 µg/mL (≈ 0.377 µM)
Pseudomonas aeruginosa [8]
  Ratio: >=4
Pseudomonas aeruginosa [9]
  Ratio: 1
Pseudomonas aeruginosa [10]
  Ratio: >=8
Pseudomonas aeruginosa [11]
  Ratio: >=16
Pseudomonas aeruginosa [12]
  Ratio: >=8
Pseudomonas aeruginosa [13]
  Ratio: 512
Pseudomonas aeruginosa [14]
  MIC: 4 µg/mL (≈ 6.04 µM)
Pseudomonas aeruginosa [15]
  MIC: 4 µg/mL (≈ 6.04 µM)
Pseudomonas aeruginosa [16]
  MIC: 4 µg/mL (≈ 6.04 µM)
Pseudomonas aeruginosa [17]
  MIC: 4 µg/mL (≈ 6.04 µM)
Pseudomonas aeruginosa [18]
  Ratio: 1
Pseudomonas aeruginosa [19]
  Ratio: 1
Pseudomonas aeruginosa [20]
  Ratio: 0.5
Pseudomonas aeruginosa [21]
  Ratio: 1
Pseudomonas aeruginosa [22]
  Ratio: 1
Escherichia coli [23]
  MIC: 0.03 µg/mL (≈ 0.0453 µM)
Escherichia coli [24]
  MIC: 0.03 µg/mL (≈ 0.0453 µM)
Escherichia coli [25]
  MIC: 0.06 µg/mL (≈ 0.0906 µM)
Escherichia coli [26]
  MIC: 0.25 µg/mL (≈ 0.377 µM)
Pseudomonas aeruginosa [27]
  MIC: 0.5 µg/mL (≈ 0.755 µM)
Klebsiella pneumoniae
  MIC: 0.5 µg/mL (≈ 0.755 µM)
Acinetobacter baumannii
  MIC: 0.06 µg/mL (≈ 0.0906 µM)
[28]
  pIC50: 6.57
[29]
  pIC50: 7.34
Pseudomonas aeruginosa [30]
  Ratio: 1
Pseudomonas aeruginosa [31]
  MIC: 8 µg/mL (≈ 12.1 µM)
Pseudomonas aeruginosa [32]
  MIC: 4 µg/mL (≈ 6.04 µM)
Pseudomonas aeruginosa [33]
  MIC: 16 µg/mL (≈ 24.1 µM)
